Results: ChEMBL document CHEMBL1155506 (J Med Chem, 2010)

How the values were obtained:
[1] = biological target: T1, 5-hydroxytryptamine receptor 2A (Homo sapiens, UniProt P28223); experiment: Displacement of [125I]DOI from human recombinant 5HT2A receptor expressed in HEK293 cells by scintillation counting; type: cell-based
Method in brief: (§1)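 Crude plasma membranes from HEK293 cells stably expressing the human receptor (5–25 μg protein), in 20 mM HEPES pH 7.4 with 10 mM MgCl2. Incubated with 0.5 nM [125I]DOI and test compound (1 pM–10 μM) for 1 h at room temperature; nonspecific binding defined with 10 μM cold DOI. Filtered, washed with ice-cold Tris buffer and scintillation counted in triplicate.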

[2] = Half life in Sprague-Dawley rat at 10 mg/kg, po by HPLC/MS/MS analysis; type: ADME, organism-based; parameters: dose 10 mg/kg, route oral; details: in vivo
Method in brief: (§2)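 Male rats fasted overnight before oral dosing; 10 mg/kg po and 2 mg/kg iv in 80% PEG400/20% phosphate buffered saline. Jugular vein blood was sampled at 0.25–21 h over 24 h, and heparin plasma was assayed by HPLC/MS/MS (MRM, positive electrospray, internal standard; LLOQ 1 ng/mL, ULOQ 2000 ng/mL). %F is taken relative to the 2 mg/kg iv dose. Mean of n = 3 animals.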

[3] = Volume of distribution at steady state in Sprague-Dawley rat at 2 mg/kg, iv after 24 hrs by HPLC/MS/MS analysis; type: ADME, organism-based; parameters: dose 2 mg/kg, route intravenous; details: in vivo, read-out: Vdss; method in brief: as §2
[4] = Bioavailability in Sprague-Dawley rat at 2 mg/kg, iv after 24 hrs by HPLC/MS/MS analysis; type: ADME, organism-based; details: in vivo; method in brief: as §2
[5] = Antiplatelet activity in human platelet rich plasma assessed as inhibition of ADP-induced aggregation preincubated for 1 min before 5-HT and ADP challenge measured after 3 mins by turbidimetry
[6] = biological target: T2, 5-hydroxytryptamine receptor 2C (Homo sapiens, UniProt P28335); experiment: Displacement of [125I]DOI from human recombinant 5HT2C receptor expressed in HEK293 cells by scintillation counting; type: cell-based; method in brief: as §1
T2 sequence (P28335 whole entry): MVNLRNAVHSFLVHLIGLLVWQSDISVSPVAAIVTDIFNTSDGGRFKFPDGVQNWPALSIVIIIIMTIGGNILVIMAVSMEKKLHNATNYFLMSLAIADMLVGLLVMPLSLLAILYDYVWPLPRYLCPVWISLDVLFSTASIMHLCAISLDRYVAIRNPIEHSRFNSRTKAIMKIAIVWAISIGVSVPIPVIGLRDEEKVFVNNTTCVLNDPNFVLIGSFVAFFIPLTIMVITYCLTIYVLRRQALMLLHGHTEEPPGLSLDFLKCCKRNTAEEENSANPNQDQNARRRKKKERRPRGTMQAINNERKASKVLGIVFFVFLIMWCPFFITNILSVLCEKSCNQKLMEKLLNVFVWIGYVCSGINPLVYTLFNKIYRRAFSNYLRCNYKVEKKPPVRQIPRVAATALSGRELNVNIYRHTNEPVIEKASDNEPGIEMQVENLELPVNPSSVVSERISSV

[7] = AUC (0 to last) in Sprague-Dawley rat at 10 mg/kg, po after 24 hrs by HPLC/MS/MS analysis; type: ADME, organism-based; parameters: time 0 - last, dose 10 mg/kg, route oral; details: plasma; method in brief: as §2
[8] = Cmax in Sprague-Dawley rat at 10 mg/kg, po after 24 hrs by HPLC/MS/MS assay; type: ADME, organism-based; parameters: dose 10 mg/kg, route oral; details: in vivo; method in brief: as §2
[9] = Total clearance in Sprague-Dawley rat at 2 mg/kg, iv after 24 hrs by HPLC/MS/MS analysis; type: ADME, organism-based; parameters: dose 2 mg/kg, route intravenous; details: in vivo; method in brief: as §2
hERG (KCNH2) [10] = biological target: T3, hERG (KCNH2) (Homo sapiens, UniProt Q12809); experiment: Inhibition of human ERG at 1 uM by patch clamp assay
T3 sequence (Q12809 whole entry): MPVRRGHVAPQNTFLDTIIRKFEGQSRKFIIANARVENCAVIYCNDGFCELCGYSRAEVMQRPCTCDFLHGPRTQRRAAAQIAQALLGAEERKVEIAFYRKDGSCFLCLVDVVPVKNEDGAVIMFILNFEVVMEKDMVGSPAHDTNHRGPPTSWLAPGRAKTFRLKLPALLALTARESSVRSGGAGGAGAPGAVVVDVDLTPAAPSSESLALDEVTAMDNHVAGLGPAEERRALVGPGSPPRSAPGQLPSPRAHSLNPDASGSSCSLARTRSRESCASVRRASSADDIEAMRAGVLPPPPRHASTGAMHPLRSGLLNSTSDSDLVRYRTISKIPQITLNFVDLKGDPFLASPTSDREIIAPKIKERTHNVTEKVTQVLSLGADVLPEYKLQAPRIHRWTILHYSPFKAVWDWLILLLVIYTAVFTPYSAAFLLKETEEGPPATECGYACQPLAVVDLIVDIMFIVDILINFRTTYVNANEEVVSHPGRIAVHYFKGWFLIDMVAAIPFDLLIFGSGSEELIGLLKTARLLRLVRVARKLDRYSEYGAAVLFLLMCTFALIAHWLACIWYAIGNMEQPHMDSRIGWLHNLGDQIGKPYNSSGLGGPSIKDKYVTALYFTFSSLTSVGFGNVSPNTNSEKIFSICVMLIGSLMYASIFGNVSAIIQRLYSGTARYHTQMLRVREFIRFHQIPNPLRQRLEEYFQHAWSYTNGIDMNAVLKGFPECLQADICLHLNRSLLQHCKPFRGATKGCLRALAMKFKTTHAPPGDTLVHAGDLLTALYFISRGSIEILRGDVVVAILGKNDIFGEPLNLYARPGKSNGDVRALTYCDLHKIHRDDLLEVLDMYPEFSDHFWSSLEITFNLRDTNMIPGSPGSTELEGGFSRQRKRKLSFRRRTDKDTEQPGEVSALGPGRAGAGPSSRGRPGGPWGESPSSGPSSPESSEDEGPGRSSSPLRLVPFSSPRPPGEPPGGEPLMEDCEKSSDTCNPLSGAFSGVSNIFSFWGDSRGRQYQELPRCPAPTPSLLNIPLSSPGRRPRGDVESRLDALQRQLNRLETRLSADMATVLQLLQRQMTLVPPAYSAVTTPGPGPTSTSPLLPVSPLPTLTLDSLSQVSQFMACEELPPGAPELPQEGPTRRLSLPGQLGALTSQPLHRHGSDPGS

[11] = biological target: T1, 5-hydroxytryptamine receptor 2A; experiment: Inverse agonist activity at human 5HT2A receptor expressed in HEK293 cells assessed as inhibition of inositol phosphate accumulation; type: functional, cell-based
hERG (KCNH2) [12] = biological target: T3, hERG (KCNH2); experiment: Inhibition of human ERG at 3 uM by patch clamp assay

T1 sequence (P28223 whole entry): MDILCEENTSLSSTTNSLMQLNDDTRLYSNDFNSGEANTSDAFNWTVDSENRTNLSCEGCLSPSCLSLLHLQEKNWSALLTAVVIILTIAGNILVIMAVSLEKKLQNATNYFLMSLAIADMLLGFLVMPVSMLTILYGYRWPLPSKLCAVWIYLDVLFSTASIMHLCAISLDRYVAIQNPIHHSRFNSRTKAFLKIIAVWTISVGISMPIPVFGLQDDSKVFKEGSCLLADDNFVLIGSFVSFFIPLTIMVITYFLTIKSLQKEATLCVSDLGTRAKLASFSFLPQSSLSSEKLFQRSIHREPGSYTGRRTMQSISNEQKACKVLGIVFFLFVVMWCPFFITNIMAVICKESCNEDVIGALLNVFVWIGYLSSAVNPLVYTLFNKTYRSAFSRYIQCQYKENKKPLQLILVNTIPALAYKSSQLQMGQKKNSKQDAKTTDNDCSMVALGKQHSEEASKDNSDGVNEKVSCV

Row | SMILES | Ki [1] [nM] | half-life [2] [h] | Vd [3] [L/kg] | bioavailability [4] [%] | IC50 [5] [nM] | Ki [6] [nM] | AUC(0-t) at 24 h [7] [ng·h/mL] | Cmax [8] [ng/mL] | clearance [9] [mL/min/kg] | inhibition at 1 µM (hERG (KCNH2) [10]) [%] | IC50 [11] [nM] | inhibition at 3 µM (hERG (KCNH2) [12]) [%]
1 | Cn1nccc1-c1cc(NC(=O)c2cccc(C(F)(F)F)c2)ccc1OCCN1CCOCC1 | 0.7 | 1.8 | 5.1 | 27 | 18 | > 10000 | 288 | 202 | 160 | – | – | –
2 | Cn1nccc1-c1cc(NC(=O)c2ccc(F)cc2)ccc1OCCN1CCOCC1 | 18 | – | – | – | 100 | > 10000 | – | – | – | – | – | –
3 | Cn1nccc1-c1cc(NC(=O)c2cccc(C(F)(F)F)c2)ccc1OCCN1CCCC1 | 0.6 | – | – | – | 3.2 | 1140 | – | – | – | 80 | 23 | –
4 | Cn1ncc(Cl)c1-c1cc(NC(=O)c2cccc(F)c2)ccc1OCCN1CCOCC1 | 0.6 | – | – | – | 22 | 3380 | – | – | – | – | – | 46
5 | COc1cccc(C(=O)Nc2ccc(OCCN3CCN(C(C)=O)CC3)c(-c3ccnn3C)c2)c1 | 4.5 | – | – | – | 77 | > 10000 | – | – | – | – | – | 24
